According to ChEMBL document CHEMBL3425429:
Calls of active or inactive are those of the source. The rule behind the calls is not given here.

Legend:
MDA-MB-231 [1] = assay: cells; settings: Homo sapiens, MDA-MB-231, 72 h
HepG2 = assay: cells; settings: Homo sapiens, HepG2, 72 h
[2] = biological target: Proto-oncogene tyrosine-protein kinase Src (Homo sapiens, UniProt P12931)
MDA-MB-231 [3] = assay: Potency index, ratio of dasatinib IC50 to compound IC50 for human MDA-MB-231 cells; format: functional
MDA-MB-231 [4] = assay: Potency index, ratio of ponatinib IC50 to compound IC50 for human MDA-MB-231 cells; format: functional
MDA-MB-231 [5] = assay: Antimigratory activity against human MDA-MB-231 cells at 0.03 to 0.3 uM after 20 hrs by wound healing assay; format: functional, cell-based
How it was run: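 MDA-MB-231 monolayers grown to confluence, scratched with a sterile pipet tip, rinsed with saline, then kept in DMEM containing vehicle or compound; wound images taken after 20 h and analysed.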

MDA-MB-231 [6] = assay: Induction of apoptosis in human MDA-MB-231 cells assessed as early apoptotic cells at 0.3 uM after 24 hrs by annexin V-FITC/propidium iodide staining-based flow cytometric analysis (reference value: 1.58%); format: functional
MDA-MB-231 [7] = assay: Induction of apoptosis in human MDA-MB-231 cells assessed as late apoptotic cells at 0.3 uM after 24 hrs by annexin V-FITC/propidium iodide staining-based flow cytometric analysis (reference value: 2.67%); format: functional
MDA-MB-231 [8] = assay: Induction of apoptosis in human MDA-MB-231 cells assessed as early apoptotic cells at 0.3 uM after 48 hrs by annexin V-FITC/propidium iodide staining-based flow cytometric analysis (reference value: […]); format: functional
MDA-MB-231 [9] = assay: Antiproliferative activity against human MDA-MB-231 cells assessed as inhibition of colony formation at >0.01 uM after 12 days by crystal violet staining-based assay; format: functional, cell-based
How it was run: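 MDA-MB-231 cells plated at 5000 per well and treated the next day with vehicle or compound, medium refreshed every 4 days; after 12 days, colonies fixed in methanol, crystal violet stained and photographed.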

MDA-MB-231 [10] = assay: Effect on AKT phosphorylation in human MDA-MB-231 cells at 0.001 to 1 uM after 20 hrs by Western blot analysis; format: cell-based
How it was run: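 MDA-MB-231 cells exposed to a concentration series for 20 h at 37 °C, lysed in RIPA with protease inhibitor cocktail, cleared by centrifugation, protein quantified by Bradford, resolved by SDS-PAGE, transferred to PVDF and immunoblotted.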

MDA-MB-231 [11] = assay: Cell cycle arrest in human MDA-MB-231 cells assessed as accumulation at G0/G1 phase at 0.3 uM after 24 to 48 hrs by flow cytometric analysis; format: functional, cell-based
MDA-MB-231 [12] = assay: Inhibition of ERK phosphorylation in human MDA-MB-231 cells at 0.001 to 1 uM after 20 hrs by Western blot analysis; format: cell-based
How it was run: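 MDA-MB-231 cells exposed to a concentration series for 20 h at 37 °C, then washed in ice-cold saline and lysed in RIPA buffer with protease cocktail. Lysates were cleared at 12 000 rpm for 10 min at 4 °C and protein measured by Bradford. Equal protein was run on SDS-PAGE, transferred to PVDF and immunoblotted for phospho-proteins.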

MDA-MB-231 [13] = assay: Antitumor activity against human MDA-MB-231 cells xenografted in SCID mouse assessed as tumor growth inhibition at 40 mg/kg/day administered for 18 days measured every 3 days during compound dosing; format: functional, organism-based
MDA-MB-231 [14] = assay: Induction of apoptosis in human MDA-MB-231 cells assessed as viable cells at 0.3 uM after 24 hrs by annexin V-FITC/propidium iodide staining-based flow cytometric analysis (reference value: 95.5%); format: functional; settings: MDA-MB-231, 24 h, read-out: Activity
MDA-MB-231 [15] = assay: Induction of apoptosis in human MDA-MB-231 cells assessed as late apoptotic cells at 0.3 uM after 48 hrs by annexin V-FITC/propidium iodide staining-based flow cytometric analysis (reference value: 4.25%); format: functional
MDA-MB-231 [16] = assay: Antiinvasive activity against human MDA-MB-231 cells at 0.1 uM after 24 hrs by transwell assay; format: functional, cell-based
MDA-MB-231 [17] = assay: Induction of apoptosis in human MDA-MB-231 cells assessed as viable cells at 0.3 uM after 48 hrs by annexin V-FITC/propidium iodide staining-based flow cytometric analysis (reference value: 94.4%); format: functional; settings: MDA-MB-231, 48 h, read-out: Activity
MDA-MB-231 [18] = assay: Antitumor activity against human MDA-MB-231 cells xenografted in SCID mouse assessed as tumor growth inhibition at 10 mg/kg/week, iv administered for 18 days measured every 3 days during compound dosing; format: functional, organism-based
How it was run: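 SCID mice (5–6 weeks) given subcutaneous injections of 5 ×10^6 MDA-MB-231 cells; at 150–200 mm3 tumors, randomized into 6 groups of 6; oral daily dosing (vehicle 25% PEG400 + 5% DMSO in sterile water), paclitaxel 10 mg/kg/week by tail vein; tumors measured every 3 days, volume = ab²/2; side effects monitored daily.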

Chain of Proto-oncogene tyrosine-protein kinase Src (P12931 2-536 limits assumed): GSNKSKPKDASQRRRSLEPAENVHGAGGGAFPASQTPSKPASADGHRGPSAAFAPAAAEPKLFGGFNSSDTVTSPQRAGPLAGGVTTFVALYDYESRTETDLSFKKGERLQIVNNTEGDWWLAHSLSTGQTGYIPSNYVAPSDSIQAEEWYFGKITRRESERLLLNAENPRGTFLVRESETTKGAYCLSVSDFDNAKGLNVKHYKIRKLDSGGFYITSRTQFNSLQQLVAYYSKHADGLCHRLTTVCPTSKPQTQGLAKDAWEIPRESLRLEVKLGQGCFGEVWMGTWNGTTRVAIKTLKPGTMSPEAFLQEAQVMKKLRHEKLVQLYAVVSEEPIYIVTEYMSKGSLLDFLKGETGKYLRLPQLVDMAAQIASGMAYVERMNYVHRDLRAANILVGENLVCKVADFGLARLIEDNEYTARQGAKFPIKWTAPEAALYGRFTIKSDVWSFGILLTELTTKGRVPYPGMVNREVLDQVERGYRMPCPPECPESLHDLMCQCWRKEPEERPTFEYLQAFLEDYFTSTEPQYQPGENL

IC50 (MDA-MB-231 [1]) | IC50 (HepG2) | IC50 [2] | Structure (SMILES) | also measured
28 nM | > 5000 nM |  | Cc1ccc(C(=O)Nc2ccc(CN3CCN(C)CC3)c(C(F)(F)F)c2)cc1C#Cc1nn(C2CCC2)c2ncnc(N)c12 | 
1220 nM | > 5000 nM | 1410 nM | CCn1nc(C#Cc2cc(C(=O)Nc3ccc(CN4CCN(C)CC4)c(C(F)(F)F)c3)ccc2C(C)C)c2c(N)ncnc21 | 
20 nM | > 5000 nM |  | Cc1ccc(C(=O)Nc2ccc(CN3CCN(C)CC3)c(C(F)(F)F)c2)cc1C#Cc1nn(C)c2ncnc(N)c12 | 
69 nM | > 5000 nM | 2 nM | Cc1ccc(C(=O)Nc2ccc(CN3CCN(C)CC3)c(C(F)(F)F)c2)cc1C#Cc1nn(C(C)C)c2ncnc(N)c12 | Ratio IC50 (MDA-MB-231 [3]): 2.5; Ratio IC50 (MDA-MB-231 [4]): 2.5
1740 nM | > 5000 nM |  | CCn1nc(C#Cc2cc(C(=O)Nc3ccc(CN4CCN(C)CC4)c(C(F)(F)F)c3)ccc2F)c2c(N)ncnc21 | 
52 nM | > 5000 nM |  | CCn1nc(C#Cc2cc(C(=O)Nc3ccc(CN4CCN(C)CC4)c(C(F)(F)F)c3)ccc2Cl)c2c(N)ncnc21 | 
> 5000 nM | > 5000 nM |  | CCn1nc(C#Cc2cc(C(=O)Nc3ccc(CN4CCN(C)CC4)c(C(F)(F)F)c3)ccc2O)c2c(N)ncnc21 | 
51 nM | > 5000 nM |  | COCn1nc(C#Cc2cc(C(=O)Nc3ccc(CN4CCN(C)CC4)c(C(F)(F)F)c3)ccc2C)c2c(N)ncnc21 | 
418 nM | > 5000 nM |  | CCc1ccc(C(=O)Nc2ccc(CN3CCN(C)CC3)c(C(F)(F)F)c2)cc1C#Cc1nn(CC)c2ncnc(N)c12 | 
65 nM | > 5000 nM |  | Cc1ccc(C(=O)Nc2ccc(CN3CCN(C)CC3)c(C(F)(F)F)c2)cc1C#Cc1nn(C2CCCC2)c2ncnc(N)c12 | 
24 nM | > 5000 nM |  | CCn1nc(C#Cc2cccc(C(=O)Nc3ccc(CN4CCN(C)CC4)c(C(F)(F)F)c3)c2)c2c(N)ncnc21 | 
156 nM | > 5000 nM |  | Cc1ccc(C(=O)Nc2ccc(CN3CCN(C)CC3)c(C(F)(F)F)c2)cc1C#Cc1cnc2cccnn12 [PONATINIB] | 
321 nM | 4640 nM |  | CCn1nc(C#Cc2cc(C(=O)Nc3ccc(CN4CCN(C)CC4)c(C(F)(F)F)c3)ccc2OC)c2c(N)ncnc21 | 
56 nM | > 5000 nM | 2 nM | CCN1CCN(Cc2ccc(NC(=O)c3ccc(C)c(C#Cc4nn(C(C)C)c5ncnc(N)c45)c3)cc2C(F)(F)F)CC1 | 

More lines, now with the values behind:

Structure (SMILES) | IC50 (MDA-MB-231 [1]) | IC50 (HepG2) | IC50 [2] | also measured
Cc1ccc(C(=O)Nc2ccc(CN3CCN(C)CC3)cc2)cc1C#Cc1nn(C(C)C)c2ncnc(N)c12 | 270 nM | 4700 nM |  | 
Cc1ccc(C(=O)Nc2ccc(CN3CCN(C)CC3)c(C(F)(F)F)c2)cc1C#Cc1nn(C2CCN(C(=O)OC(C)(C)C)CC2)c2ncnc(N)c12 | 145 nM | > 5000 nM |  | 
Cc1ccc(C(=O)Nc2cccc(C(F)(F)F)c2)cc1C#Cc1nn(C(C)C)c2ncnc(N)c12 | 103 nM | > 5000 nM |  | 
Cc1ccc(C(=O)Nc2ccc(CN3CCN(CCO)CC3)c(C(F)(F)F)c2)cc1C#Cc1nn(C(C)C)c2ncnc(N)c12 | 50 nM | 1770 nM | 4 nM | 
Cc1ccc(C(=O)Nc2ccc(CN3CCN(C)CC3)c(Br)c2)cc1C#Cc1nn(C(C)C)c2ncnc(N)c12 | 40 nM | 1830 nM | 1 nM | 
Cc1ccc(C(=O)Nc2ccc(CN3CCN(C)CC3)c(C(F)(F)F)c2)cc1C#Cc1nn(C2CCNCC2)c2ncnc(N)c12 |  | > 5000 nM | 12 nM | 
Cc1nc(Nc2ncc(C(=O)Nc3c(C)cccc3Cl)s2)cc(N2CCN(CCO)CC2)n1.O [DASATINIB] | 178 nM | > 5000 nM |  | Activity (MDA-MB-231 [5]): Active; Activity (MDA-MB-231 [6]): 2.64%; Activity (MDA-MB-231 [7]): 4.73%; Activity (MDA-MB-231 [8]): 6.31%; inhibition (MDA-MB-231 [9]): Active; Activity (MDA-MB-231 [10]): inactive; Activity (MDA-MB-231 [11]): Active; inhibition (MDA-MB-231 [12]): inactive; TGI (MDA-MB-231 [13]): Active; viability at 0.3 µM (MDA-MB-231 [14]): 90.4%; Activity (MDA-MB-231 [15]): 9.84%; Activity (MDA-MB-231 [16]): Active; viability at 0.3 µM (MDA-MB-231 [17]): 82.9%
Cc1ccc(C(=O)Nc2ccc(CN3CCOCC3)c(C(F)(F)F)c2)cc1C#Cc1nn(C(C)C)c2ncnc(N)c12 | 1520 nM | > 5000 nM | 21 nM | 
Cc1ccc(C(=O)Nc2ccc(CN3CCN(C)CC3)c(Cl)c2)cc1C#Cc1nn(C(C)C)c2ncnc(N)c12 | 57 nM | 3540 nM | 2 nM | 
CC(=O)O[C@H]1C(=O)[C@@]2(C)[C@H]([C@H](OC(=O)c3ccccc3)[C@]3(O)C[C@H](OC(=O)[C@H](O)[C@@H](NC(=O)c4ccccc4)c4ccccc4)C(C)=C1C3(C)C)[C@]1(OC(C)=O)CO[C@@H]1C[C@@H]2O |  |  |  | TGI (MDA-MB-231 [18]): Active
C=CC(=O)N1CCC(n2nc(C#Cc3cc(C(=O)Nc4ccc(CN5CCN(C)CC5)c(C(F)(F)F)c4)ccc3C)c3c(N)ncnc32)CC1 | 14 nM | > 5000 nM |  | 
